From ChEMBL document CHEMBL3259661, “Identification of a neuroprotective and selective butyrylcholinesterase inhibitor derived from the natural alkaloid evodiamine” (Eur J Med Chem, 2014)
pIC50: −log10 of the molar value. Calls of active or inactive are those of the source. No cut-off for these calls is given here.

How the values were obtained:
[1] = molecular target: Acetylcholinesterase (Electrophorus electricus) (UniProt O42275); assay: Inhibition of electric eel AChE at 10 uM by Ellman's method
Acetylcholinesterase = Acetylcholinesterase (Electrophorus electricus, UniProt O42275); assay: Inhibition of electric eel AChE by Ellman's method
In short: (§1)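 Ethanol stocks diluted into assay, highest final concentration 10^-4 M. For curves, at least five concentrations (normally 10^-4 to 10^-9 M), each in triplicate; at least 3 independent determinations.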

Cholinesterase = Cholinesterase (Equus caballus, UniProt P81908); assay: (§2) Inhibition of equine serum BChE by Ellman's method; in short: as §1
[2] = molecular target: Cholinesterase (Equus caballus) (UniProt P81908); assay: Inhibition of equine serum BChE at 10 uM by Ellman's method
[3] = Selectivity ratio of IC50 for Electrophorus electricus acetylcholinesterase to IC50 for equine serum butyrylcholinesterase
In short: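 Ratio IC50(AChE)/IC50(BChE), with both IC50s from Ellman assays (electric eel AChE, equine serum BChE, 25 °C, 412 nm, at least five concentrations in triplicate, at least 3 independent determinations).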

[4] = molecular target: Cholinesterase (Equus caballus) (UniProt P81908); assay: Inhibition of equine serum BChE at 100 uM by Ellman's method
HT-22 [5] = assay: Neurotoxicity against mouse HT22 cells assessed as reduction in cell viability at 25 uM […] by MTT assay; type: toxicity, cell-based; details: ht-22, 25 µM
[6] = Antioxidant activity in phosphate buffer assessed as scavenging activity against peroxy radicals at pH 7.4 by ORAC-FL method relative to trolox; type: functional
In short: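 ORAC-FL in 75 mM phosphate buffer pH 7.4, 37 °C; sample with fluorescein (300 nM final) preincubated 15 min, then AAPH (12 mM final) added; fluorescence read every 60 s for 90 min (ex 485/em 535 nm). Blank and Trolox calibration in each assay; AUC from blank-normalised decay curves; expressed as Trolox equivalents.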

[7] = molecular target: Acetylcholinesterase (Electrophorus electricus) (UniProt O42275); assay: Inhibition of electric eel AChE at 100 uM by Ellman's method
HT-22 [8] = assay: Neuroprotection against glutamate challenged mouse HT22 cells assessed as reduction in cell viability at 1 to 25 uM after 48 hrs by MTT assay; type: functional, cell-based
In short: (§3)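 Murine hippocampal HT-22 cells grown in high-glucose DMEM + 10% heat-inactivated FCS, 37 °C, 5% CO2. Seeded 5 × 10³/well, cultured 24 h, then 24 h with compound (DMSO stock, final DMSO ≤0.1%) plus 5 mM glutamate. MTT (4 mg/mL stock diluted 1:10) for 3 h, 10% SDS lysis, absorbance 560 nm next day. Viability as % of untreated control. Means ± SD, ≥3 independent experiments.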

HT-22 [9] = assay: Neurotoxicity against mouse HT22 cells assessed as reduction in cell viability at 1 to 10 uM […] by MTT assay; type: toxicity, cell-based; details: ht-22, 10 µM
HT-22 [10] = assay: Neuroprotection against glutamate challenged mouse HT22 cells assessed as reduction in cell viability at 5 to 10 uM after 48 hrs by MTT assay; type: functional, cell-based; in short: as §3
HT-22 [11] = assay: Neurotoxicity against mouse HT22 cells assessed as reduction in cell viability at 1 to 25 uM […] by MTT assay; type: toxicity, cell-based; details: ht-22, 25 µM
HT-22 [12] = assay: Neuroprotection against glutamate challenged mouse HT22 cells assessed as reduction in cell viability at 5 uM after 48 hrs by MTT assay; type: functional, cell-based
[13] = molecular target: Cholinesterase (Equus caballus) (UniProt P81908); assay: as §2; details: TDE = time-dependent effect; in short: as §1
[14] = molecular target: Cholinesterase (Equus caballus) (UniProt P81908); assay: Binding affinity to equine serum BChE assessed as compound-enzyme complex stability
In short: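 Kinetic study on equine serum BChE with time-dependent inhibition followed to steady state (60 min); equilibrium constant of inhibitor–BChE complex (K_C) and carbamoylation rate constant (k3) determined.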

Sequence of Cholinesterase (P81908 whole entry): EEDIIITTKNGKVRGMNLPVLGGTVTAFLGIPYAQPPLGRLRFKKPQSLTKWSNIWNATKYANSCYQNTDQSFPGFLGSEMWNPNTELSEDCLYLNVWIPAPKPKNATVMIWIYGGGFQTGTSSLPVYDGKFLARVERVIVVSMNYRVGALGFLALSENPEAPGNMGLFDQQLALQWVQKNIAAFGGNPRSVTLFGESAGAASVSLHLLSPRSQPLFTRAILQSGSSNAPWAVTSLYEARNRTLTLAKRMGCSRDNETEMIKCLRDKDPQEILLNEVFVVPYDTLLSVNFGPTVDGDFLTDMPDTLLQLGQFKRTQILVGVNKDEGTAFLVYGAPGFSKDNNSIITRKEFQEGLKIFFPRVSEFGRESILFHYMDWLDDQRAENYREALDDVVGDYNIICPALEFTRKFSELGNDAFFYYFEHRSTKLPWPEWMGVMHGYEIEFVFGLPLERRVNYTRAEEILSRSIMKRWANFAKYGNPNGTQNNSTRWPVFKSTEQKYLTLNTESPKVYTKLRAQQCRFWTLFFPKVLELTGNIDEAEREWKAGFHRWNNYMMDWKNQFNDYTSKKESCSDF
Sequence of Cholinesterase (Equus caballus) (P81908 whole entry): as above
Sequence of Acetylcholinesterase (O42275 whole entry): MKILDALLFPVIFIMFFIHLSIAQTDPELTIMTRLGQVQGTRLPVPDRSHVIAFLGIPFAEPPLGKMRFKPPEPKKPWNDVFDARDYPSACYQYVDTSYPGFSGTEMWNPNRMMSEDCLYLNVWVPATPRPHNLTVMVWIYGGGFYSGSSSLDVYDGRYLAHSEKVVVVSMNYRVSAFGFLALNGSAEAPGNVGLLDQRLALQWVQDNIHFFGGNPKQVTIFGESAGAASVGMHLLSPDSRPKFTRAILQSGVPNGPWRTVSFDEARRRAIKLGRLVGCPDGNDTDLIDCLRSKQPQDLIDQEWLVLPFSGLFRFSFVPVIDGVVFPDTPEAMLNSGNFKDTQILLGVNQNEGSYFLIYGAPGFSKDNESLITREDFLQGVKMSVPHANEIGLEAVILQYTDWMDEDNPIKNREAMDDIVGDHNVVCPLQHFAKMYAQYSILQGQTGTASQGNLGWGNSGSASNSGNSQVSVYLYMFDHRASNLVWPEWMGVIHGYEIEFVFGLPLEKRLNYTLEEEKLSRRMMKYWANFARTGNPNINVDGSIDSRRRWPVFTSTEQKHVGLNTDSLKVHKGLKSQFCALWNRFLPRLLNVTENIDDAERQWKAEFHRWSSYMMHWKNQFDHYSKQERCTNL
Sequence of Acetylcholinesterase (Electrophorus electricus) (O42275 24-633 limits assumed): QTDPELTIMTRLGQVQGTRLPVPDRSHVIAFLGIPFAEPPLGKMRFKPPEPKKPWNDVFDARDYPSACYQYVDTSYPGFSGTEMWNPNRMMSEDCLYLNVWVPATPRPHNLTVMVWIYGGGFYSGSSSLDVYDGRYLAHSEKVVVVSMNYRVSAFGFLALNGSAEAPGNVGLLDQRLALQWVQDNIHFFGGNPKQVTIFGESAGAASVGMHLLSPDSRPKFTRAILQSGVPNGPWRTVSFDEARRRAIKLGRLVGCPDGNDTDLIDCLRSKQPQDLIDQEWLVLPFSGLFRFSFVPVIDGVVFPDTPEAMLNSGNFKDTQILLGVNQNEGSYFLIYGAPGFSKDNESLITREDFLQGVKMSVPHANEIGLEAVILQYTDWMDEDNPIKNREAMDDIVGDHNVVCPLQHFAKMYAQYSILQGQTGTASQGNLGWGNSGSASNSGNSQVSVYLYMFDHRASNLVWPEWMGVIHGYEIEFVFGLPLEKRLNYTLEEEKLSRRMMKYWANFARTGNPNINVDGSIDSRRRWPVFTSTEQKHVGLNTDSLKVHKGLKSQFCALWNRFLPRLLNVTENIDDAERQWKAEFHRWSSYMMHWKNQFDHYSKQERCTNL

CN1c2ccc(O)cc2C(=O)N2CCc3c([nH]c4ccccc34)C21 (stereo not given)
inhibition [1]: 29%
pIC50 (Acetylcholinesterase): < 4.00
pIC50 (Cholinesterase): < 4.00

CN1c2ccc(OC(=O)NCc3ccccc3)cc2C(=O)N2CCc3c([nH]c4ccccc34)C21 (stereo not given)
inhibition [1]: 10%
pIC50 (Acetylcholinesterase): < 5.00
pIC50 (Cholinesterase): < 5.00
inhibition [2]: 15%

CCNC(=O)Oc1ccc2c(c1)C(=O)N1CCc3c([nH]c4ccccc34)C1N2C (stereo not given)
inhibition [1]: 15%
pIC50 (Acetylcholinesterase): < 5.00
pIC50 (Cholinesterase): < 5.00
inhibition [2]: 21%

CCCCNC(=O)Oc1ccc2c(c1)CN1CCc3c([nH]c4ccccc34)C1N2C (stereo not given)
inhibition [1]: 47%
pIC50 (Acetylcholinesterase): < 5.00
pIC50 (Cholinesterase): 5.40
inhibition [2]: 5.4%
Ratio IC50 [3]: > 2.52

CN1c2ccc(O)cc2CN2CCc3c([nH]c4ccccc34)C21 (stereo not given)
inhibition [4]: 47%
Activity (HT-22 [5]): Toxic
pIC50 (Acetylcholinesterase): < 4.00
pIC50 (Cholinesterase): 4.71
ORAC value (Trolox equivalents) [6]: 3.55
inhibition [2]: 4.71%
inhibition [7]: 43%
Activity (HT-22 [8]): Active
Ratio IC50 [3]: > 5.17
Activity (HT-22 [9]): Non-toxic

CN1c2ccccc2CN2CCc3c([nH]c4ccccc34)C21 (stereo not given)
inhibition [1]: 24%
Activity (HT-22 [10]): Active
pIC50 (Acetylcholinesterase): < 5.00
pIC50 (Cholinesterase): 5.57
ORAC value (Trolox equivalents) [6]: 2.32
inhibition [2]: 5.57%
Ratio IC50 [3]: > 3.73

CC(C)c1ccc(NC(=O)Oc2ccc3c(c2)C(=O)N2CCc4c([nH]c5ccccc45)C2N3C)cc1 (stereo not given)
inhibition [1]: 14%
pIC50 (Acetylcholinesterase): < 5.00
pIC50 (Cholinesterase): < 5.00
inhibition [2]: 7%

COc1cccc(NC(=O)Oc2ccc3c(c2)C(=O)N2CCc4c([nH]c5ccccc45)C2N3C)c1 (stereo not given)
inhibition [1]: 15%
pIC50 (Acetylcholinesterase): < 5.00
pIC50 (Cholinesterase): < 5.00
inhibition [2]: 3%

CCCCCCCNC(=O)Oc1ccc2c(c1)C(=O)N1CCc3c([nH]c4ccccc34)C1N2C (stereo not given)
ORAC value (Trolox equivalents) [6]: 0.32
Activity (HT-22 [11]): Toxic
Activity (HT-22 [8]): Active

CN1c2ccc(OCc3ccccc3)cc2C(=O)N2CCc3c([nH]c4ccccc34)C21 (stereo not given)
inhibition [1]: 5.52%
pIC50 (Acetylcholinesterase): 5.52
pIC50 (Cholinesterase): 6.06
inhibition [2]: 6.07%
Ratio IC50 [3]: 3.42

CCNC(=O)Oc1ccc2c(c1)CN1CCc3c([nH]c4ccccc34)C1N2C (stereo not given)
inhibition [1]: 26%
pIC50 (Acetylcholinesterase): < 5.00
pIC50 (Cholinesterase): 5.99
inhibition [2]: 5.99%
Ratio IC50 [3]: > 9.71

CN1c2ccccc2C(=O)N2CCc3c([nH]c4ccccc34)C21 (stereo not given)
inhibition [1]: 37%
pIC50 (Acetylcholinesterase): < 5.00
pIC50 (Cholinesterase): 5.34
inhibition [2]: 5.34%
Ratio IC50 [3]: > 2.16

CN1c2ccc(OC(=O)NCc3ccccc3)cc2CN2CCc3c([nH]c4ccccc34)C21 (stereo not given)
inhibition [1]: 34%
pIC50 (Acetylcholinesterase): < 5.00
pIC50 (Cholinesterase): 5.67
inhibition [2]: 5.67%
Ratio IC50 [3]: > 4.65

O=c1c(O)c(-c2ccc(O)c(O)c2)oc2cc(O)cc(O)c12
Activity (HT-22 [12]): Active

CC(C)c1ccc(NC(=O)Oc2ccc3c(c2)CN2CCc4c([nH]c5ccccc45)C2N3C)cc1 (stereo not given)
inhibition [1]: 13%
pIC50 (Acetylcholinesterase): < 5.00
pIC50 (Cholinesterase): < 5.00
inhibition [2]: 41%

COc1cccc(NC(=O)Oc2ccc3c(c2)CN2CCc4c([nH]c5ccccc45)C2N3C)c1 (stereo not given)
inhibition [1]: 19%
pIC50 (Acetylcholinesterase): < 5.00
pIC50 (Cholinesterase): < 5.00
inhibition [2]: 30%

CCCCCCCNC(=O)Oc1ccc2c(c1)CN1CCc3c([nH]c4ccccc34)C1N2C (stereo not given)
inhibition [1]: 17%
Activity (HT-22 [5]): Toxic
pIC50 (Acetylcholinesterase): < 5.00
pIC50 (Cholinesterase): 7.11
inhibition [13]: tde
ORAC value (Trolox equivalents) [6]: 1.75
inhibition [2]: 7.11%
Activity (HT-22 [8]): Active
Ratio IC50 [3]: > 130
K [14]: 492 nM
Activity (HT-22 [9]): Non-toxic

CCCCNC(=O)Oc1ccc2c(c1)C(=O)N1CCc3c([nH]c4ccccc34)C1N2C (stereo not given)
inhibition [1]: 10%
pIC50 (Acetylcholinesterase): < 5.00
pIC50 (Cholinesterase): < 5.00
inhibition [2]: 12%

CNC(=O)Oc1ccc2c(c1)[C@]1(C)CCN(C)[C@@H]1N2C
inhibition [1]: 8.11%
inhibition [2]: 7.22%
